In article PMC2648812 (Journal of computer-aided molecular design, 2008):
“Also recorded” adds a separate entry of the source. Non-standard residues stand in square brackets, D forms with d. Residues, ends and D or L forms follow the SMILES beside them. ξ: configuration not given here. ξT = CC(O)C(N)C(=O)O

How the values were obtained:
[1] = tested on: PDZ domain; details: previous virtual screening; cited from earlier work
[2] = biological target: PDZ domain; details: fluorescence spectroscopy, earlier studies; cited from earlier work
[3] = tested on: Wnt signaling (second axis formation); details: Xenopus, Wnt3A upstream of Dvl; cited from earlier work
[4] = biological target: T1, mouse Dvl1 PDZ domain (Mus musculus, UniProt P51141); assay: 15N HSQC NMR chemical shift perturbation titration; assay type: binding
T1 sequence (P51141 247-341): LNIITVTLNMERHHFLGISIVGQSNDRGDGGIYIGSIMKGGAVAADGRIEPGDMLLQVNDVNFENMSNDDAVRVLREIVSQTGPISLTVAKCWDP
Method in brief: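 15N-labeled mouse Dvl1 PDZ domain (residues 247-341) at 0.2-0.3 mM in 100 mM potassium phosphate pH 7.5, 10% D2O, 0.5 mM EDTA; 15N HSQC at 600 MHz, 25 °C. Five titration points (ligand:protein 1 to 15); Arg322 shift perturbation tracked, reported at about 10 equivalents. One-site model with dilution correction and two-parameter nonlinear least-squares fit gave KD. μM values were rescaled against the reference inhibitor's earlier fluorescence KD.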

Row | SMILES | binding to the PDZ domain [1] | Kd [2] | second axis formation induced by Wnt3A [3] | Kd [4] | Δδ chemical shift perturbation changes of Arg322 ([4]; 10.4 equivalents of NSC668036) | Exchange regime (in words) ([4]; NMR titration of 15N-labeled PDZ domain) | difference between KDs by NMR and by fluorescence ([4]; NSC668036, NMR KD versus fluorescence KD) | Exchange regime ([4]; from intermediate exchange (++++) to fast exchange (+) with the PDZ domain)
1 | COC(=O)C(CON)C(=O)NC(=O)C(N)CON (stereo not drawn) [NSC119132, methyl 3-((2-amino-3-(aminooxy)propanoyl)amino)-2-((aminooxy)methyl)-3-oxopropanoate] | non-binders; also recorded: do not bind to the PDZ domain | – | – | – | – | – | – | –
2 | CC(O)C(N)C(=O)NCC(=O)NCC(=O)O (stereo not drawn) [NSC344681, ((((2-amino-3-hydroxybutanoyl)amino)acetyl)amino)acetic acid] (H-[ξT]-Gly-Gly-OH) | non-binders; also recorded: do not bind to the PDZ domain | – | – | – | – | – | – | –
3 | CC(NC(=O)C(OC(=O)C(C)NC(=O)OC(C)(C)C)C(C)C)C(=O)OC(C(=O)O)C(C)C (stereo not drawn) [NSC668036, 9,15-diisopropyl-2,2,6,12-tetramethyl-4,7,10,13-tetraoxo-3,8,14-trioxa-5,11-diazahexadec an-16-oic acid] | – | 0.237 mM | inhibited the second axis formation | 27 mM | 0.035 | fast exchange regime | 114 fold | +
